# From ChEMBL document CHEMBL4831507, “Development of FABP4/5 inhibitors with potential therapeutic effect on type 2 Diabetes Mellitus” (Eur J Med Chem, 2021)
# Active and inactive are the calls of the source. The rule behind the calls is not given here.
# Molecular target: T1, Fatty acid-binding protein, adipocyte (Homo sapiens, UniProt P15090)
# Assay: Displacement of 1,8-ANS from FABP4 (unknown origin) incubated for 3 mins by fluorescence based analysis
# Settings: not given
# How it was run: (§1)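 1,8-ANS displacement using purified recombinant FABP3, FABP4 or FABP5. Compound incubated with protein and 1,8-ANS in phosphate buffer for 3 min at room temperature. Fluorescence read at ex 370/em 470 nm. IC50 by nonlinear regression, mean ± SD of three independent experiments.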
# Target sequence in this assay (P15090 whole entry): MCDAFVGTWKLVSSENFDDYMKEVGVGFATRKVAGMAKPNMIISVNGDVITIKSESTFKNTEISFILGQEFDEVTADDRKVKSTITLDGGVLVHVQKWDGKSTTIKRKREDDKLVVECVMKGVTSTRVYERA
row,IC50 [µM],Compound
1,8.02,COc1c(-c2ccccc2Cl)cc(S(=O)(=O)Nc2ccc(F)c(CC(=O)O)c2)c2ccccc12
2,4.7,O=C(O)c1cc(NS(=O)(=O)c2ccc(-c3ccc(F)cc3F)c3ccccc23)ccc1F
3,4.68,O=C(O)c1cc(NS(=O)(=O)c2ccc(-c3ccc(F)cc3Cl)c3ccccc23)ccc1F
4,5,Cc1cc(F)ccc1-c1ccc(S(=O)(=O)Nc2ccc(F)c(C(=O)O)c2)c2ccccc12

# System: THP-1
# Assay: Antiinflammatory activity against LPS-induced human THP-1 cells assessed as inhibition of MCP-1 gene expression at 25 uM incubated for 18 hrs followed by LPS-stimulation and measured after 6 hrs by qRT-PCR analysis
# Format: functional, cell-based
# Settings: time 24.0 hrs
# How it was run: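 THP-1 cells (1 per 48-well, 3*10⁵) differentiated with 100 nM PMA for 24 h, then washed with PBS. Compound at […] or 0.1% DMSO for 18 h, then 100 ng/ml LPS for 6 h. RNA extracted with TRIzol. MCP-1 mRNA by RT-qPCR, 2^-ΔΔCT method.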
row,Compound,Activity
1,O=C(O)c1cc(NS(=O)(=O)c2ccc(-c3ccc(F)cc3Cl)c3ccccc23)ccc1F,Active

# System: Mus musculus
# Assay: Improvement in lipid homeostasis in C57BL/KsJ-db/db mouse assessed as increase in high density cholesterol level in serum at 50 mg/kg, po administered for 8 weeks
# Format: functional, organism-based
# Settings: not given
# How it was run: (§2)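 Male db/db mice, 6 weeks old, 10 per group, dosed 50 mg/kg by gavage daily for 8 weeks; vehicle 0.5% CMC-Na. Lean littermates received vehicle. Body weight recorded twice weekly; 6-h fasting tail glucose by glucometer weekly. OGTT on day 45: overnight fast, glucose 0.5 g/kg by gavage. ITT on day 51: 6-h fast, insulin 0.85 IU/kg ip. Glucose AUC calculated. Final serum taken after 6-h fast; HDL-C, LDL-C, TG, TCH and FABP4 measured by kits. Liver Akt and p-Akt(Ser473) by western blot.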
row,Compound,Activity
1,O=C(O)c1cc(NS(=O)(=O)c2ccc(-c3ccc(F)cc3Cl)c3ccccc23)ccc1F,Active

# System: Mus musculus
# Assay: Improvement in lipid homeostasis in C57BL/KsJ-db/db mouse assessed as effect on triglyceride level in serum at 50 mg/kg, po administered for 8 weeks
# Format: functional, organism-based
# Settings: not given
# How it was run: as §2
row,Compound,Activity
1,O=C(O)c1cc(NS(=O)(=O)c2ccc(-c3ccc(F)cc3Cl)c3ccccc23)ccc1F,inactive

# System: Mus musculus
# Assay: Antidiabetic activity in C57BL/KsJ-db/db mouse assessed as improvement in insulin resistance at 50 mg/kg, po administered for 51 days by insulin tolerance test
# Format: functional, organism-based
# Settings: time 51.0 day
# How it was run: as §2
row,Compound,Activity
1,O=C(O)c1cc(NS(=O)(=O)c2ccc(-c3ccc(F)cc3Cl)c3ccccc23)ccc1F,Active

# System: not listed separately
# Assay: Cmax in ICR mouse at 3 mg/kg, po and 1 mg/kg, iv measured for 24 hrs by LC-MS/MS analysis
# Format: ADME, organism-based
# Set-up: time 24 hrs, dose 3 mg/kg
# Settings: in vivo
# How it was run: (§3)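 Male ICR mice, 20-25 g, three per group. Oral dose 3 mg/kg in PBS with 5% DMSO and 0.5% HPMC; iv dose 1 mg/kg in DMSO/EtOH/PEG300/NaCl (5/5/40/50). Blood sampled at 0.25, 0.5, 1, 2, 4, 8 and 24 h. Plasma drug measured by LC-MS/MS. Mean ± SEM, n = 3.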
row,Cmax [ng/mL],Compound
1,782,O=C(O)c1cc(NS(=O)(=O)c2ccc(-c3ccc(F)cc3Cl)c3ccccc23)ccc1F

# System: not listed separately
# Assay: Half life in ICR mouse at 1 mg/kg, iv measured for 24 hrs by LC-MS/MS analysis
# Format: ADME, organism-based
# Settings: in vivo
# How it was run: as §3
row,half-life [h],Compound
1,2.88,O=C(O)c1cc(NS(=O)(=O)c2ccc(-c3ccc(F)cc3Cl)c3ccccc23)ccc1F

# System: not listed separately
# Assay: Half life in ICR mouse at 3 mg/kg, po measured for 24 hrs by LC-MS/MS analysis
# Format: ADME, organism-based
# Settings: in vivo
# How it was run: as §3
row,half-life [h],Compound
1,1.36,O=C(O)c1cc(NS(=O)(=O)c2ccc(-c3ccc(F)cc3Cl)c3ccccc23)ccc1F

# Molecular target: T1, Fatty acid-binding protein, adipocyte
# Assay: Binding affinity to FABP4 (unknown origin) by microscale thermophoresis analysis
# Settings: not given
# Target sequence in this assay (P15090 whole entry): as above
row,Kd [µM],Compound
1,11.1,O=C(O)c1cc(NS(=O)(=O)c2ccc(-c3ccc(F)cc3Cl)c3ccccc23)ccc1F

# System: THP-1
# Assay: Cytotoxicity against human THP-1 cells assessed as reduction in cell viability at 50 uM incubated for 24 hrs by CCK8 assay
# Format: cell-based
# Settings: thp-1, 24 h
row,Compound,Activity
1,O=C(O)c1cc(NS(=O)(=O)c2ccc(-c3ccc(F)cc3Cl)c3ccccc23)ccc1F,Non-Toxic

# System: not listed separately
# Assay: Toxicity in C57BL/KsJ-db/db mouse assessed as effect on body weight at 50 mg/kg, po administered for 8 weeks
# Format: organism-based
# Settings: in vivo, 1344 h
# How it was run: as §2
row,Compound,Activity
1,O=C(O)c1cc(NS(=O)(=O)c2ccc(-c3ccc(F)cc3Cl)c3ccccc23)ccc1F,Non-Toxic

# System: not listed separately
# Assay: AUC in ICR mouse at 1 mg/kg, iv measured for 24 hrs by LC-MS/MS analysis
# Format: ADME, organism-based
# Set-up: dose 1 mg/kg, time 24 hrs
# Settings: in vivo
# How it was run: as §3
row,AUC at 24 h [ng·h/mL],Compound
1,1980,O=C(O)c1cc(NS(=O)(=O)c2ccc(-c3ccc(F)cc3Cl)c3ccccc23)ccc1F

# Molecular target: Fatty acid-binding protein, heart (Homo sapiens, UniProt P05413)
# Sequence (P05413 whole entry): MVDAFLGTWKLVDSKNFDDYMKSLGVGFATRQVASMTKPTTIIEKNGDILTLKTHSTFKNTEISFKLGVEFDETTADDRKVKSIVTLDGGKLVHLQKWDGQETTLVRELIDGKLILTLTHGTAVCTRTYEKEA
# Assay: Displacement of 1,8-ANS from FABP3 (unknown origin) incubated for 3 mins by fluorescence based analysis
# Settings: not given
# How it was run: as §1
row,IC50 [µM],Compound
1,104,O=C(O)c1cc(NS(=O)(=O)c2ccc(-c3ccc(F)cc3Cl)c3ccccc23)ccc1F

# System: Mus musculus
# Assay: In vivo activation of […] signaling in C57BL/KsJ-db/db mouse assessed as increase in Akt phosphorylation at Ser473 in liver at 50 mg/kg, po administered for 8 weeks by western blot analysis
# Format: functional, organism-based
# Settings: not given
# How it was run: as §2
row,Compound,Activity
1,O=C(O)c1cc(NS(=O)(=O)c2ccc(-c3ccc(F)cc3Cl)c3ccccc23)ccc1F,Active

# System: 3T3-L1
# Assay: Cytotoxicity against mouse 3T3-L1 cells assessed as reduction in cell viability at 100 uM incubated for 24 hrs by CCK8 assay
# Format: cell-based
# Settings: 3t3-l1, 24 h
row,Compound,Activity
1,COc1c(-c2ccccc2Cl)cc(S(=O)(=O)Nc2ccc(F)c(CC(=O)O)c2)c2ccccc12,Non-Toxic
2,O=C(O)c1cc(NS(=O)(=O)c2ccc(-c3ccc(F)cc3F)c3ccccc23)ccc1F,Non-Toxic
3,O=C(O)c1cc(NS(=O)(=O)c2ccc(-c3ccc(F)cc3Cl)c3ccccc23)ccc1F,Non-Toxic
4,Cc1cc(F)ccc1-c1ccc(S(=O)(=O)Nc2ccc(F)c(C(=O)O)c2)c2ccccc12,Non-Toxic

# System: Mus musculus
# Assay: Antidiabetic activity in C57BL/KsJ-db/db mouse assessed as reduction in fasting blood glucose level at 50 mg/kg, po administered for 7 weeks
# Format: functional
# Settings: 1176 h
# How it was run: as §2
row,Compound,inhibition in vivo at 50 mg/kg [%]
1,O=C(O)c1cc(NS(=O)(=O)c2ccc(-c3ccc(F)cc3Cl)c3ccccc23)ccc1F,32.4

# System: Mus musculus
# Assay: Antidiabetic activity in C57BL/KsJ-db/db mouse assessed as improvement in glucose metabolism at 50 mg/kg, po administered for 45 days by oral glucose tolerance test
# Format: functional, organism-based
# Settings: time 45.0 day
# How it was run: as §2
row,Compound,Activity
1,O=C(O)c1cc(NS(=O)(=O)c2ccc(-c3ccc(F)cc3Cl)c3ccccc23)ccc1F,Active

# System: not listed separately
# Assay: Clearance in ICR mouse at 3 mg/kg, po and 1 mg/kg, iv measured for 24 hrs by LC-MS/MS analysis
# Format: ADME, organism-based
# Settings: in vivo
# How it was run: as §3
row,clearance [mL/min/kg],Compound
1,8.73,O=C(O)c1cc(NS(=O)(=O)c2ccc(-c3ccc(F)cc3Cl)c3ccccc23)ccc1F

# System: not listed separately
# Assay: Oral bioavailability in ICR mouse at 3 mg/kg measured for 24 hrs by LC-MS/MS analysis
# Format: ADME, organism-based
# Settings: in vivo
# How it was run: as §3
row,bioavailability [%],Compound
1,18.4,O=C(O)c1cc(NS(=O)(=O)c2ccc(-c3ccc(F)cc3Cl)c3ccccc23)ccc1F

# Molecular target: T1, Fatty acid-binding protein, adipocyte
# Assay: Displacement of 1,8-ANS from FABP4 (unknown origin) at 25 uM incubated for 3 mins by fluorescence based analysis relative to control
# Settings: not given
# How it was run: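 Single-concentration percent inhibition in the 1,8-ANS displacement assay with FABP4. Compound incubated with protein and probe in phosphate buffer for 3 min at room temperature; fluorescence read at ex 370/em 470 nm.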
# Target sequence in this assay (P15090 2-132 limits assumed): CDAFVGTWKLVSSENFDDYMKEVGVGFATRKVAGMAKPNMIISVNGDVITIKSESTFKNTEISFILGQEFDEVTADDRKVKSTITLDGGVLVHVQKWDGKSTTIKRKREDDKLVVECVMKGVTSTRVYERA
row,inhibition [%],Compound
1,77,COc1c(-c2ccccc2Cl)cc(S(=O)(=O)Nc2ccc(F)c(CC(=O)O)c2)c2ccccc12
2,85,O=C(O)c1cc(NS(=O)(=O)c2ccc(-c3ccc(F)cc3F)c3ccccc23)ccc1F
3,86,O=C(O)c1cc(NS(=O)(=O)c2ccc(-c3ccc(F)cc3Cl)c3ccccc23)ccc1F
4,85,Cc1cc(F)ccc1-c1ccc(S(=O)(=O)Nc2ccc(F)c(C(=O)O)c2)c2ccccc12

# System: Mus musculus
# Assay: Improvement in lipid homeostasis in C57BL/KsJ-db/db mouse assessed as effect on total cholesterol level in serum at 50 mg/kg, po administered for 8 weeks
# Format: functional, organism-based
# Settings: not given
# How it was run: as §2
row,Compound,Activity
1,O=C(O)c1cc(NS(=O)(=O)c2ccc(-c3ccc(F)cc3Cl)c3ccccc23)ccc1F,inactive

# System: Mus musculus
# Assay: Reduction in FABP4 level in serum of C57BL/KsJ-db/db mouse at 50 mg/kg, po administered for 8 weeks
# Format: functional, organism-based
# Settings: not given
# How it was run: as §2
row,Compound,inhibition
1,O=C(O)c1cc(NS(=O)(=O)c2ccc(-c3ccc(F)cc3Cl)c3ccccc23)ccc1F,Active

# System: 3T3-L1
# Assay: Anti-lipolytic activity in mouse 3T3-L1 cells assessed as inhibition of forskolin-stimulated glycerol release at 80 uM preincubated for 24 hrs followed by forskolin stimulation for 1 hr
# Format: functional, cell-based
# Settings: time 25.0 hrs
row,Compound,Activity
1,COc1c(-c2ccccc2Cl)cc(S(=O)(=O)Nc2ccc(F)c(CC(=O)O)c2)c2ccccc12,Active
2,O=C(O)c1cc(NS(=O)(=O)c2ccc(-c3ccc(F)cc3Cl)c3ccccc23)ccc1F,Active
3,Cc1cc(F)ccc1-c1ccc(S(=O)(=O)Nc2ccc(F)c(C(=O)O)c2)c2ccccc12,Active

# System: not listed separately
# Assay: AUC in ICR mouse at 3 mg/kg, po measured for 24 hrs by LC-MS/MS analysis
# Format: ADME, organism-based
# Set-up: dose 3 mg/kg, time 24 hrs
# Settings: in vivo
# How it was run: as §3
row,AUC at 24 h [ng·h/mL],Compound
1,1090,O=C(O)c1cc(NS(=O)(=O)c2ccc(-c3ccc(F)cc3Cl)c3ccccc23)ccc1F

# System: not listed separately
# Assay: Metabolic stability in mouse liver microsomes assessed as half life at 0.1 uM preincubated for 10 mins followed by NADPH addition and measured for 60 mins by LC-MS/MS analysis
# Format: ADME, Microsome
# Settings: time 70 min
# How it was run: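 Mouse liver microsomes 0.33 mg/mL in 0.1 M Tris pH 7.4 with 5 mM MgCl₂, 0.01% DMSO and 0.005% BSA. Compound final […]. Preincubated 10 min at 37 °C; reaction started with 1 mM NADPH. Samples at 0, 7, 17, 30 and 60 min quenched with cold methanol, then analysed by LC-MS/MS.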
row,half-life at 0.1 µM [h],Compound
1,0.718,COc1c(-c2ccccc2Cl)cc(S(=O)(=O)Nc2ccc(F)c(CC(=O)O)c2)c2ccccc12
2,1.52,O=C(O)c1cc(NS(=O)(=O)c2ccc(-c3ccc(F)cc3Cl)c3ccccc23)ccc1F
3,1.47,Cc1cc(F)ccc1-c1ccc(S(=O)(=O)Nc2ccc(F)c(C(=O)O)c2)c2ccccc12

# Molecular target: Fatty acid-binding protein 5 (Homo sapiens, UniProt Q01469)
# Sequence (Q01469 whole entry): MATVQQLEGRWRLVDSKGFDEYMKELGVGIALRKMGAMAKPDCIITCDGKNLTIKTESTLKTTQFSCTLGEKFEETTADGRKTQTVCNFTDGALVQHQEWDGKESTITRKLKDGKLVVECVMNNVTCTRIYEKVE
# Assay: Displacement of 1,8-ANS from FABP5 (unknown origin) incubated for 3 mins by fluorescence based analysis
# Settings: not given
row,IC50 [µM],Compound
1,7.57,COc1c(-c2ccccc2Cl)cc(S(=O)(=O)Nc2ccc(F)c(CC(=O)O)c2)c2ccccc12

# System: Mus musculus
# Assay: Improvement in lipid homeostasis in C57BL/KsJ-db/db mouse assessed as reduction in low density cholesterol level in serum at 50 mg/kg, po administered for 8 weeks
# Format: functional, organism-based
# Settings: not given
# How it was run: as §2
row,Compound,Activity
1,O=C(O)c1cc(NS(=O)(=O)c2ccc(-c3ccc(F)cc3Cl)c3ccccc23)ccc1F,Active

# System: 3T3-L1
# Assay: Inhibition of FABP4 secretion in mouse 3T3-L1 cells assessed as reduction in FABP4 level in conditioned medium at 50 uM incubated for 24 hrs by immunoblotting analysis
# Format: functional, cell-based
# Settings: not given
# How it was run: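 Mature 3T3-L1 adipocytes starved for 6 h in DMEM with 0.5% BSA, then treated with compound at […] for 24 h. Conditioned medium ultrafiltered; lysate and medium protein measured by BCA. FABP4 immunoblotted with GAPDH, ECL detection, densitometry. Three independent experiments.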
row,Compound,inhibition
1,O=C(O)c1cc(NS(=O)(=O)c2ccc(-c3ccc(F)cc3Cl)c3ccccc23)ccc1F,Active
